HIF act – HIF pathway transcriptional activators, primary screen, cell-based, U2OS HRE-luciferase, luminescence; activation, % at 7.5 µM (by protocol); U2OS HRE-luciferase reporter; normalized: DMSO 0%, desferrioxamine 100%; 300,000 compounds, 0.32% hits;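 active = mean activation of at least 10% of the iron chelator positive control signal, with at least half of replicates also reaching 10%; inconclusive = mean and replicate majority disagree about reaching 10%; inactive = mean and most replicates under 10%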
ARNT TACC3 PPI – disruptors of ARNT/TACC3 protein interaction, primary screen, biochemical, AlphaScreen, single concentration; inhibition, % at 9.99 µM; 390,000 compounds, 0.66% hits; AlphaScreen His-ARNT PAS-B/GST-TACC3 binding, luminescence; TACC3 fragment carries E629A point mutation;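 active = mean inhibition of replicates at least 50% and at least half of replicates each reaching 50%; inconclusive = half or more replicates reach 50% but mean below 50%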;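 also: 0% = complete ARNT plus TACC3 wells and 100% = ARNT alone without TACC3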
T cruzi repl – inhibitors of intracellular T. cruzi growth, primary screen, luminescence, NIH3T3 host cells; inhibition, % (no concentration beside the values); T. cruzi beta-gal in NIH3T3, 90 h; 300,000 compounds, 1.4% hits;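 active = mean inhibition across valid replicates above about 55%, limit read from the data; inconclusive = mean below that limit but half or more replicates reach it; inactive = mean below it, under half of replicates reach it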;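 also: signal also drops with host cell toxicity which is not excluded here; 0% = plate median of DMSO wells and 100% = zero luminescence signal; higher percent means less beta-gal luminescence so fewer parasites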
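System: Mouse NIH/3T3 fibroblasts infected with β-gal-expressing T. cruzi Tulahuen C4 | Quantity: NIH/3T3 cells, 5,000 per well | Reagent: 5000 reporter trypomastigotes per well | Dosing: Compound pinned at 50 nL/well, DMSO | Schedule: 3 h host attachment, then at least 90 h co-culture | Detection: GalScreen luminescence, 60 min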
AI-2 QS mod – Vibrio harveyi AI-2 quorum sensing modulators, primary screen, JMH597 strain, luminescence/OD600 ratio; Vibrio harveyi JMH597 AI-2 luminescence/OD600 ratio, 9 h; stronger effect = lower value; strain lacks LuxN and CqsS sensors; 0 = neutral-control median; activity change, % at 7.5 µM; 300,000 compounds, 0.4% hits; AID 2094, 2009; in the data active = activity change below about -75%, passing the limit was not always enough; inconclusive = no clear call, values can overlap the other calls;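 also: luminescence divided by OD600 gain over 9 h not by final OD600 alone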
* hit, by the source's call; ? = inconclusive; . = not tested or not shown. The list is not random: actives were taken first. Their share in the collection is about 2%.

SMILES | HIF act | ARNT TACC3 PPI | T cruzi repl | AI-2 QS mod
CN1CCN(C(=O)COc2ccc(S(=O)(=O)N(C)Cc3ccccc3)cc2)CC1 | 0.3 | 2.4 | 60.6* | 1.4
C/C=C/c1ccc([C@H]2[C@H]3CN(C(=O)Cc4ccncc4)CCCCN3[C@H]2CO)cc1 | . | -2.4 | . | .
CN(C)[C@@H]1C(=O)C(C(N)=O)=C(O)[C@@]2(O)C(=O)C3=C(O)c4c(O)ccc(Cl)c4[C@@](C)(O)[C@H]3C[C@@H]12 | -0.2 | . | -0.2 | -111.0*
Cc1ccc(-c2nc3ccccc3c(=O)n2-c2ccncc2)cc1 | -0.2 | 4.6 | 5.9 | 16.5
COc1ccc(C#Cc2ccc([C@H]3[C@@H](CO)N4CCCCN(C(=O)Cc5ccncc5)C[C@@H]34)cc2)cc1 | . | 30.2 | . | .
O=C(Cc1cccnc1)N1CCCCN2[C@@H](CO)[C@@H](c3ccc(C#CC4(O)CCCC4)cc3)[C@@H]2C1 | . | 6.3 | . | .
CC=Cc1ccc2n(c1=O)C[C@@H]1[C@@H](CO)[C@H](C(=O)O)[C@H]2N1S(=O)(=O)c1ccccc1F (mixture of isomers) | . | -1.3 | . | .
O=C(Cc1ccccc1)N1CCCCN2[C@H](C1)[C@@H](c1ccc(-c3ccccc3)cc1)[C@@H]2CO | . | 7.0 | . | .
CCN1[C@@H]2c3ccc(-c4cccc(OC)c4)c(=O)n3C[C@H]1[C@H](CO)[C@H]2C(=O)OC | . | -0.3 | . | .
COc1ccc(CCNCc2ccc(SC)cc2)cc1 | -0.1 | . | 60.5* | 5.9
COC(=O)[C@@H]1[C@@H](CO)[C@@H]2Cn3c(ccc(-c4ccccc4)c3=O)[C@H]1N2CC1CC1 | . | -10.4 | . | .
Cc1cccc(OCCn2cccc2/C=C2/C(=O)NC(=O)N(Cc3ccco3)C2=O)c1 | 592.3* | . | -4.9 | 19.2
CN1CCN(C(=O)COc2ccc(N(C)S(=O)(=O)c3ccc(F)cc3)cc2)CC1 | -0.1 | 3.4 | 79.2* | 21.7
Cc1nc2cc([N+](=O)[O-])ccc2c(=O)n1-c1ccccc1[N+](=O)[O-] | -0.3 | -8.6 | 59.3* | 36.3
O=c1c2ccccc2nc(-c2ccc(-c3ccccc3)cc2)n1-c1ccncc1 | 1.1 | 7.0 | 83.9* | 31.9
CC(C)=CCSc1nnc([C@@H](N)Cc2c[nH]c3ccccc23)o1 | 18.0* | -9.2 | 3.1 | 13.1
Cn1c(O)c(C(c2ccncc2)c2c(O)n(C)c(=S)n(C)c2=O)c(=O)n(C)c1=S | 0.1 | 46.8* | -15.0 | 18.0
Cc1ccc(NS(=O)(=O)c2ccc(OCC(=O)N3CCN(C)CC3)cc2)cc1 | -0.3 | -1.4 | 46.3 | 20.3
COc1ccc(N2C(=O)NC(=O)/C(=C\c3ccc([N+](=O)[O-])s3)C2=O)cc1 | 0.1 | 14.3 | 60.1* | ?
CN1[C@H](CO)[C@H]2c3ccccc3NC[C@H]21 | . | -1.5 | . | .
c1ccc2c(CN3CCCCCCC3)c[nH]c2c1 | -0.1 | 0.1 | 69.6* | -1.4
CCOc1ccc(-n2c(O)c(N=Nc3c(C)n(C)n(-c4ccccc4)c3=O)c(=O)[nH]c2=O)cc1 | 0.0 | 59.8* | -13.0 | 24.9
O=C([O-])c1ccc(-[n+]2c(-c3ccccc3)cc(-c3ccccc3)cc2-c2ccccc2)cc1 | 0.0 | 8.7 | 30.9 | -5.1
Cc1c(N=Nc2c(O)[nH]c(=S)[nH]c2=O)c(=O)n(-c2ccccc2)n1C | 0.2 | 61.1* | -6.8 | 13.0
COC(=O)[C@@H]1[C@@H](CO)[C@@H]2Cn3c(ccc(-c4cccc(F)c4)c3=O)[C@H]1N2C(=O)CC1CC1 | . | -4.4 | . | .
SMILES | HIF act | ARNT TACC3 PPI | T cruzi repl | AI-2 QS mod
CCCc1nc2ccc(Br)cc2c(=O)n1-c1ccc([N+](=O)[O-])c(C(F)(F)F)c1 | -0.8 | -1.6 | 55.5* | 26.7
O=[N+]([O-])c1cc(S(=O)(=O)c2ccc(O)c([N+](=O)[O-])c2)ccc1O | 35.7* | 2.0 | 3.2 | 0.5
O=C(Cc1ccncc1)N1CCCCN2[C@H](CO)[C@@H](c3ccc(C#CC4(O)CCCC4)cc3)[C@@H]2C1 | . | 2.3 | . | .
Cc1nc2cc([N+](=O)[O-])ccc2c(=O)n1-c1ccc(Br)cc1 | -0.1 | -3.0 | -5.0 | 8.5
CC1CN(c2ccc([N+](=O)[O-])cc2Cl)CCN1 (stereo unspecified) | -0.2 | 48.9* | 11.8 | 34.6
Cc1c(N=Cc2c(O)n(Cc3ccc(F)cc3)c(=O)[nH]c2=O)c(=O)n(-c2ccccc2)n1C | -0.7 | -2.3 | -9.5 | 29.7
CN(C)CC#CCC(O)(c1ccccc1)C1CCCC1 (stereo unspecified) | -0.1 | -2.1 | 66.9* | 27.0
CN(Cc1c[nH]c2ccccc12)C1CCCCC1 | 0.0 | -0.3 | 82.4* | -3.9
c1ccc2c(CNC3CCCCC3)c[nH]c2c1 | -0.1 | . | 16.5 | 15.2
O=[N+]([O-])c1ccc(-[n+]2c(-c3ccccc3)cc(-c3ccccc3)cc2-c2ccccc2)cc1 | 0.2 | 24.2 | 56.7* | 22.6
CC=Cc1ccc2n(c1=O)C[C@H]1[C@H](CO)[C@@H](C(=O)OC)[C@@H]2N1S(=O)(=O)c1ccccc1C (mixture of isomers) | . | -5.1 | . | .
COC(=O)[C@@H]1[C@@H](CO)[C@@H]2Cn3c(ccc(-c4ccccc4OC)c3=O)[C@H]1N2Cc1ccccc1 | . | 1.7 | . | .
C[C@@H]1CN([C@@H](C)CO)C(=O)CCCn2cc(nn2)CO[C@@H]1CN(C)C(=O)Oc1cccc2ccccc12 | . | -3.9 | . | .
CCN1CCN(C(=O)COc2ccc(S(=O)(=O)N(C)Cc3ccccc3)cc2)CC1 | -0.1 | 4.5 | 36.9 | -0.6
COc1ccc(NS(=O)(=O)c2ccc(OCC(=O)N3CCN(C)CC3)cc2)cc1Cl | 0.1 | -5.7 | 57.7* | 16.7
CCn1c(NN=O)nc2ccccc21 | 4.9 | 48.3* | ? | 19.9
CCN1[C@@H]2Cn3c(ccc(-c4ccc(OC)cc4)c3=O)[C@H]1[C@@H](C(=O)OC)[C@@H]2CO | . | 3.4 | . | .
Cn1c(O)c(C(c2ccccn2)c2c(O)n(C)c(=S)n(C)c2=O)c(=O)n(C)c1=S | 0.1 | 18.0 | 0.9 | -27.7
COC12C(COC(N)=O)C3=C(C(=O)C(C)=C(N)C3=O)N1CC1C2N1C (stereo unspecified) | 2.6 | -0.1 | 57.9* | -43.0
CCCCCCOc1ccc(CN2CCN(CC)CC2)cc1 | -0.1 | 3.7 | 65.0* | 3.3
COc1ccc(C#Cc2ccc([C@@H]3[C@@H](CO)N4CCCCN(C(=O)Cc5ccccc5)C[C@@H]34)cc2)cc1 | . | -9.2 | . | .
O=C(Cc1ccccn1)N1CCCCN2[C@H](CO)[C@H](c3ccc(-c4ccccc4F)cc3)[C@@H]2C1 | . | 7.6 | . | .
C=C(C)CSc1nnc([C@@H](N)Cc2c[nH]c3ccccc23)o1 | -0.4 | 10.7 | 3.5 | 15.5
CCCNS(=O)(=O)c1ccc(OCC(=O)N2CCN(C)CC2)cc1 | -0.3 | -1.1 | 34.3 | -31.1
CN1CCN(c2ccc([N+](=O)[O-])cc2Cl)CC1 | 0.1 | 0.8 | 35.7 | -3.0
